# Bioassay records from PubChem.
# TRPC6 inh: inhibitors of mouse TRPC6 channel | Q61143 | HEK293-TRPC6, membrane potential dye, ACh-evoked depolarization; hits give low values | B-score at 10 µM | 310,000 compounds, 1.1% hits;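 active means B-score under library mean minus 3 SD, initial fluorescence not abnormally high, positive integrated signal ratio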;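 further: B-score derived from integrated fluorescence ratio over the kinetic read; more negative B-score means stronger inhibition of depolarization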
# Target sequence (Q61143 whole entry, looked up): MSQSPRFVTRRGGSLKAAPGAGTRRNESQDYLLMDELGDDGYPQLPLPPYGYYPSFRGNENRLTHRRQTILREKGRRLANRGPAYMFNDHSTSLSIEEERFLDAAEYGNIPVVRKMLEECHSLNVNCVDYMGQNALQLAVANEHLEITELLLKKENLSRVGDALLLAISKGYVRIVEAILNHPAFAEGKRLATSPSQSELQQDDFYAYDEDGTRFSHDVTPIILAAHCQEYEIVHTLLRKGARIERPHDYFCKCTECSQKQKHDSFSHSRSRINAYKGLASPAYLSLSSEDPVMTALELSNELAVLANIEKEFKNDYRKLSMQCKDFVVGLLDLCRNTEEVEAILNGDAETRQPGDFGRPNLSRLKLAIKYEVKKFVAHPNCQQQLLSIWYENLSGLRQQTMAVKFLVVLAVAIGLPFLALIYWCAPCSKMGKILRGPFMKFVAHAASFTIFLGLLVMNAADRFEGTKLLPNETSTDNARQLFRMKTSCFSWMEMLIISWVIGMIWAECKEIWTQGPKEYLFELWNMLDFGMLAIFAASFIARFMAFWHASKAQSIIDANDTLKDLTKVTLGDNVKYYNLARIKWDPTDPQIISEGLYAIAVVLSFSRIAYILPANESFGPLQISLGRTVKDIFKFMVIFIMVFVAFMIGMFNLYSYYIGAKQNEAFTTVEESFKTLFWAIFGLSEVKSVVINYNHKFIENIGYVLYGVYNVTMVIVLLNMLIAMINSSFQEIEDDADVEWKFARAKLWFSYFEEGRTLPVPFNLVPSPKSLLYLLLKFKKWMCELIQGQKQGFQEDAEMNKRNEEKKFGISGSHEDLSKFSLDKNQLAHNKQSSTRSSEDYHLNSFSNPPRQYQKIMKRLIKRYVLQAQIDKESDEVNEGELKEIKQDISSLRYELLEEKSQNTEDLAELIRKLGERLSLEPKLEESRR
# TRPC4 agonist: opens the mouse TRPC4 cation channel; HEK293 TRPC4beta/mu-opioid, Fluo4 calcium fluorescence; hits give high values; 310,000 compounds, 0.49% hits; B-score at 10 µM; AID 2237; Q9QUQ5;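 active means B-score above 5 SD of library B-scores, and initial fluorescence ratio not above library mean plus 5 SD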;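 further: positive B-score marks a calcium rise read as TRPC4 activation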
#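 Material: TRPC4beta and mu-opioid receptor HEK293 stable cells | Incubation: 45 min room-temperature Fluo4 loading, 110 s read | Detection: Kinetic Fluo4 calcium fluorescence | Measure: Integrated baseline-normalised fluorescence ratio, converted to per-well B score | Benchmarks: Low control buffer alone, high control maximal DAMGO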
# TRPC4 inh: blocks the mouse TRPC4 cation channel; Q9QUQ5; HEK293 TRPC4beta/mu-opioid, DAMGO-evoked Fluo4 calcium flux; hits give low values; B-score at 10 µM; 300,000 compounds, 0.39% hits; AID 2247;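 active means B-score over 3 SD under the library average, no early fluorescence shift, positive overall ratio signal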
#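 Assay system: Stable TRPC4beta/mu-opioid receptor HEK293 cells | Reagent: DAMGO in two steps, submaximal then maximal | Compound dosing: Single concentration per test compound | Signal: Fluo4 Ca2+ flux fluorescence | Evaluation: Per-well B score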
# TRPC4 potent: allosterically enhances the mouse TRPC4 cation channel; Q9QUQ5; HEK293 TRPC4beta/mu-opioid, DAMGO EC20, Fluo-4 Ca2+ flux; hits give high values; B-score at 10 µM; 310,000 compounds, 0.42% hits;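 active means B-score of calcium response area above 5 SD of library B-scores, with initial fluorescence ratio within 5 SD of library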
# TRPC6 act: mouse TRPC6 channel activation. Q61143. 310,000 compounds, 0.13% hits. B-score at 10 µM. HEK293-TRPC6 membrane potential dye fluorescence; hits give high values. AID 2550;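 active means B-score of the integrated fluorescence ratio above library mean plus 3 SD, and starting fluorescence ratio within library mean plus 5 SD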;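 further: higher score means more depolarization so channel activation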
# Kir21 block: blocks the mouse Kir2.1 inward-rectifier potassium channel. P35561. HEK293-Kir2.1, FluxOR thallium flux fluorescence; hits give low values. B-score at 10 µM. 310,000 compounds, 0.85% hits. AID 1672;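 active means fluorescence ratio B-score at or below minus 3 SD of library scores, with starting-brightness B-score within 2 SD, cut at about -4.2 in these data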;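 further: channel flux triggered by added potassium and thallium sulfate stimulus; B-score of peak minus minimum fluorescence over baseline after thallium stimulus; more negative B-score means stronger Kir2.1 block with less thallium influx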
# Hits are given with their value; n = inactive. Compounds with a hit are over-represented: about 2.9% of the library has one in this group of screens.
SMILES,TRPC6 inh,TRPC4 agonist,TRPC4 inh,TRPC4 potent,TRPC6 act,Kir21 block
CC(=O)Nc1c(N)c2ccccc2oc1=O,n,n,n,n,n,n
CCOC(=O)c1c(C)[nH]c(C)c1C(=O)CSc1nc2ccccc2n1CC,n,n,n,n,n,-5.3
COc1ccc(/C=N/NC(=O)c2ccc(O)cc2)cc1CN1CCCc2ccccc21,n,n,n,n,n,n
O=C(CN1CCCCC1)N=Nc1c(O)[nH]c2ccccc12,n,n,-8,n,n,n
CCN(Cc1ccc(OC)c(COC)c1)CC1CCCN(CCc2cccc(F)c2)C1 (stereo not drawn),n,n,n,n,n,n
CN(CC(=O)NCCc1ccc(F)cc1)Cc1ccccc1,n,n,n,n,n,n
COc1cc(OC)cc(C(=O)N/N=C(\C)CC(=O)Nc2ccccn2)c1,n,n,n,n,n,n
NS(=O)(=O)c1ccc(S(=O)(=O)N(CCc2ccccc2)Cc2ccccn2)cc1,n,n,n,n,n,n
O=C(O)c1cccc(S(=O)(=O)N2CCCC2)c1,n,n,n,n,n,n
Cc1noc2ncnc(Sc3ccc(Br)cc3)c12,n,n,n,n,n,n
Cc1nn(C)c(C)c1Sc1ccc(Br)cc1,n,n,-6,n,n,n
CCOc1ccc(Br)cc1S(=O)(=O)N1CC(C)OC(C)C1 (stereo not drawn),n,n,n,n,n,n
CCN1CCN(c2nc(-c3ccncc3)nc3ccccc23)CC1,n,n,n,n,n,n
COc1cc(/C=C(/C#N)C(=O)c2c(C)[nH]c3ccccc23)ccc1OCC#N,n,n,n,10,n,n
CCOC(=O)C(=NC1CCS(=O)(=O)C1)NNc1ccccc1Cl (stereo not drawn),n,n,n,47,n,n
Cc1ccc(SCC(=O)NCC2CCCO2)cc1 (stereo not drawn),n,n,n,n,n,n
Cc1noc(C)c1N=Nc1ccc(Br)cc1C(=O)O,n,n,n,n,n,n
Cc1ccc(Nc2ccc(S(=O)(=O)N3CCOCC3)cc2[N+](=O)[O-])cc1C,n,n,n,18,n,n
Cc1cc(N/N=C/c2c[nH]c3ccccc23)c2ccccc2n1,n,n,n,n,n,n
O=C(CSc1ccccc1)N(c1ccc(Br)cc1)c1nccs1,n,n,n,n,n,-5.2
COc1ccccc1Cn1c(C(C)C)nc2ccccc21,n,n,n,n,n,-5.01
COCCN(C(=O)CSc1nc2ccc(C)cc2[nH]1)c1c(N)n(Cc2ccccc2)c(=O)[nH]c1=O,n,n,n,n,n,n
COc1ccc(Br)cc1CN(C)CC(=O)NCCc1ccc(S(N)(=O)=O)cc1,n,n,n,n,n,-4.7
COc1ccc(C[C@H]2CN3C(=NC[C@@H]3Cc3ccc(O)cc3)N2CCNC(=O)c2ccc(C)c(Br)c2)cc1,n,n,n,n,n,n
CN(C)CCNC(=O)c1ccc(COc2ccc(Cl)cc2Cl)cc1,n,n,n,n,n,-4.85
SMILES,TRPC6 inh,TRPC4 agonist,TRPC4 inh,TRPC4 potent,TRPC6 act,Kir21 block
CC(C)(CO)CNC1CCCN(C2Cc3ccccc3C2)C1 (stereo not drawn),n,n,n,n,n,n
CC(NCc1cccc(OCc2ccccc2)c1)C(O)c1ccccc1 (stereo not drawn),n,n,n,n,n,-10.5
O=C(COc1coc(CN2CCN(c3ccccc3F)CC2)cc1=O)Nc1ccccc1,n,n,n,32,n,n
Cc1c(CN2CCC(n3nccc3NC(=O)C3CC3)CC2)[nH]c2ccccc12,n,64,n,n,n,n
CCN(c1ccccc1)S(=O)(=O)c1ccc(Cl)nc1,n,n,n,n,n,-4.3
O=C(C1CCC1)N1CCCc2cc(S(=O)(=O)N3CCN(c4ccccc4)CC3)ccc21,n,n,n,n,n,n
COc1ccc(CCNC(=O)C2CC=CCC2C(=O)O)cc1 (stereo not drawn),n,n,n,12,n,n
Cn1c(-c2ccccc2)cnc1NCc1ccc(-c2ccccc2)cc1,n,n,n,n,n,n
CC1=C(C(=O)OCCc2ccccc2)C(c2ccsc2)NC(=O)N1C (stereo not drawn),n,n,n,n,n,-5.6
O=C(Oc1ccc(C(=S)N2CCOCC2)cc1Br)c1ccccc1F,n,n,n,n,n,-6.3
CC(C)=CCc1c(O)ccc2c1OC(c1ccc(O)c(O)c1)CC2=O (stereo not drawn),n,n,n,n,n,-7.1
Clc1ccccc1CSc1nncn1NC/C=C/c1ccccc1,n,n,n,n,n,-6.64
Cc1ccc(OCCOC(=O)c2sc(=S)n(C)c2C)cc1,n,n,n,n,n,n
COc1cc(NC(=O)Cc2cccs2)cc(OC)c1,n,n,n,n,n,n
COc1ccc(OC)c(NC(=O)NNC(=O)COc2ccc(F)cc2F)c1,n,n,n,n,n,n
Cc1cc(O)c(-c2cc(O)c(C)cc2O)cc1O,n,n,n,n,n,-4.8
Cc1ccc(SCC(=O)Nc2ccccc2N2CCOCC2)cc1,n,n,n,n,n,-12
O=c1c(Cc2ccccc2)c(O)ccn1Cc1ccco1,n,n,n,n,n,n
O=C(COC(=O)C1(c2cccc(F)c2)CCCC1)NCc1cccs1,n,n,n,n,n,-5.3
C=CCN(CC(O)c1cccc([N+](=O)[O-])c1)C(C)CCc1ccccc1 (stereo not drawn),n,n,-5,n,n,n
O=C(c1ccccc1)N1CCN(Cc2cccc(Oc3ccccc3)c2)CC1,-11,n,n,n,17,n
CCOc1ccc(S(=O)(=O)N2CCC(C(=O)NCc3ccccn3)CC2)cc1C,n,n,n,n,n,n
CC(C)C(NC(=O)c1ccco1)C(=O)NCC(c1ccco1)N(C)C (stereo not drawn),n,n,n,n,n,n
Cc1cccc(/C=N/NC(=O)c2cccc(Cl)c2)n1,n,n,n,21,n,n
CCn1c(-c2ccccc2)csc1=Nc1ccc(O)cc1,n,n,-5,n,n,n
CCC(C)(C)n1nnnc1C(c1ccc(O)c(OC)c1)N1CCN(c2nc3ccccc3s2)CC1 (stereo not drawn),n,58,n,n,n,n
Cc1cc(OCCCCCn2ccnc2)cc(C)c1Cl,n,75,n,n,n,n
CCOC(=O)c1ccccc1NC(=O)c1ccc(F)cc1,n,n,n,n,n,n
